In ChEMBL document CHEMBL4325910, “Design and synthesis of rosiglitazone-ferulic acid-nitric oxide donor trihybrids for improving glucose tolerance” (Eur J Med Chem, 2019):
Active and inactive are the calls of the source. The calls are words filed in the database; no cut-off is given here.

Tests used:
L02 = assay: Inhibition of cellular glucose output in dexamethasone-induced insulin resistant human L02 cells assessed as insulin-stimulated glucose uptake at 10 uM preincubated for 24 hrs followed by insulin stimulation measured after 24 hrs by glucose oxidase method (reference value: 4.5 +/- 0.7%); format: functional; parameters: scale not given: the % may be the effect or the level left
3T3-L1 = assay: Induction of insulin-stimulated 2-NBDG uptake in TNF-alpha-induced insulin resistant mouse 3T3L1 cells at 10 uM preincubated for 48 hrs followed by 2-NBDG addition measured after 30 mins in presence of insulin by fluorescence assay; format: functional, cell-based
Procedure, shortened: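 Day-8 differentiated 3T3-L1 adipocytes received TNF-α (4 ng/mL) daily for 4 days. They were pretreated in triplicate for 48 h (C-PTIO 20 μM where indicated), then given 100 μM 2-NBDG at 37 °C for 30 min in the dark, with or without insulin. After KRP washes, fluorescence was read at Ex/Em 485/515 nm. Three experiments, mean ± SD.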

Aquaporin-2 [1] = molecular target: T1, Aquaporin-2 (Homo sapiens, UniProt P41181); assay: Induction of membrane translocation of biotinylated human AQP2 expressed in rat IMCD cells at 100 uM after 30 mins by Western blot analysis; format: cell-based; details: 0.5 h
T1 sequence (P41181 whole entry): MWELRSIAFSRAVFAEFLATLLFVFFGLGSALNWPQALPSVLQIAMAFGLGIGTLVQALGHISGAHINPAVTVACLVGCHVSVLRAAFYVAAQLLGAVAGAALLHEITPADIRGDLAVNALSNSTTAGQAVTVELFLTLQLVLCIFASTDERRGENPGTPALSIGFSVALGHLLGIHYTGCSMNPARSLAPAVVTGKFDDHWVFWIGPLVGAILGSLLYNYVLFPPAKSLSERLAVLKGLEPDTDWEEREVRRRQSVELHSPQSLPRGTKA
Procedure, shortened: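 Human AQP2-transfected primary rat IMCD cells were treated for 30 min. Surface proteins were biotinylated with sulfo-NHS-LC-biotin (3 mg/mL, 60 min, 4 °C), then cells lysed in 1% NP-40 and pulled down overnight on streptavidin beads. Biotinylated and total AQP2 (30 μg/lane) were blotted with anti-AQP2 and quantified by densitometry as the biotinylated/total ratio. Three experiments, mean ± SD.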

Aquaporin-2 [2] = molecular target: T1, Aquaporin-2; assay: Induction of membrane translocation of biotinylated human AQP2 expressed in rat IMCD cells at 100 uM after 30 mins by FITC-staining based confocal fluorescence microscopic analysis; format: cell-based; details: 0.5 h
Procedure, shortened: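 Primary SD rat IMCD cells, day 5, were transfected with a human AQP2 plasmid (5 h, serum-free) and cultured 48 h. They were treated for 30 min, with 0.1% DMSO as vehicle and forskolin 100 μM as reference. Cells were fixed in paraformaldehyde, permeabilized with Triton X-100 and quenched with H2O2/methanol. They were stained with FITC-anti-AQP2 and imaged by confocal microscopy.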

SMILES | Activity (L02) [%] | Activity (3T3-L1) | also measured
COc1cc(/C=C/C(=O)OCCCO[N+](=O)[O-])ccc1OC(=O)CCC(=O)OCN1C(=O)SC(Cc2ccc(OCCN(C)c3ccccn3)cc2)C1=O (centres undefined) | 10 |  | 
COc1cc(/C=C/C(=O)OCCCCO[N+](=O)[O-])ccc1OC(=O)CCC(=O)OCN1C(=O)SC(Cc2ccc(OCCN(C)c3ccccn3)cc2)C1=O (centres undefined) | 7.8 |  | 
COC(=O)/C=C/c1ccc(O)c(OC)c1 |  | Active | 
COc1cc(/C=C/C(=O)OCN2C(=O)SC(Cc3ccc(OCCN(C)c4ccccn4)cc3)C2=O)ccc1OCCCCCCO[N+](=O)[O-] (centres undefined) | 8.5 |  | 
COc1cc(/C=C/C(=O)OCCCCCCO[N+](=O)[O-])ccc1OC(=O)CCC(=O)OCN1C(=O)SC(Cc2ccc(OCCN(C)c3ccccn3)cc2)C1=O (centres undefined) | 6.8 |  | 
COc1cc(/C=C/C(=O)OCCCCCCO[N+](=O)[O-])ccc1OC(=O)OCN1C(=O)SC(Cc2ccc(OCCN(C)c3ccccn3)cc2)C1=O (centres undefined) | 8 |  | 
COc1cc(/C=C/C(=O)OCN2C(=O)SC(Cc3ccc(OCCN(C)c4ccccn4)cc3)C2=O)ccc1OCCCO[N+](=O)[O-] (centres undefined) | 11.5 | inactive | 
COc1cc(/C=C/C(=O)OCN2C(=O)SC(Cc3ccc(OCCN(C)c4ccccn4)cc3)C2=O)ccc1OCCCCCO[N+](=O)[O-] (centres undefined) | 7.1 |  | 
COc1cc(/C=C/C(=O)OCN2C(=O)SC(Cc3ccc(OCCN(C)c4ccccn4)cc3)C2=O)ccc1OCCCCO[N+](=O)[O-] (centres undefined) | 11.1 | inactive | 
COc1cc(/C=C/C(=O)OCCCCCO[N+](=O)[O-])ccc1OC(=O)CCC(=O)OCN1C(=O)SC(Cc2ccc(OCCN(C)c3ccccn3)cc2)C1=O (centres undefined) | 10.1 |  | 
COc1cc(/C=C/C(=O)OCCCCCO[N+](=O)[O-])ccc1OC(=O)OCN1C(=O)SC(Cc2ccc(OCCN(C)c3ccccn3)cc2)C1=O (centres undefined) | 7.1 |  | 
COc1cc(/C=C/C(=O)OCCCCO[N+](=O)[O-])ccc1OC(=O)OCN1C(=O)SC(Cc2ccc(OCCN(C)c3ccccn3)cc2)C1=O (centres undefined) | 12.2 | Active | 
COc1cc(/C=C/C(=O)OCCCO[N+](=O)[O-])ccc1OC(=O)OCN1C(=O)SC(Cc2ccc(OCCN(C)c3ccccn3)cc2)C1=O (centres undefined) | 9.6 |  | 
C=C[C@@]1(C)CC(=O)[C@]2(O)[C@@]3(C)[C@@H](O)CCC(C)(C)[C@@H]3[C@H](O)[C@H](OC(C)=O)[C@@]2(C)O1 [COLFORSIN] |  |  | Activity (Aquaporin-2 [1]): Active; Activity (Aquaporin-2 [2]): Active
COC(=O)/C=C/c1ccc(OC(=O)OCN2C(=O)SC(Cc3ccc(OCCN(C)c4ccccn4)cc3)C2=O)c(OC)c1 (centres undefined) |  | Active | 
